Data from ChEMBL document CHEMBL1926569, “Novel (E)-1-(4-methyl-2-(alkylamino)thiazol-5-yl)-3-arylprop-2-en-1-ones as potent antimicrobial agents” (2011).
≈ marks a conversion by molar mass, not a printed value.

Legend:
[1] = test system: Candida albicans; assay: Antifungal activity against Candida albicans isolated from human incubated for 72 hrs followed by serial sub-cultivation for 72 hrs by serial dilution technique; type: functional
Summary of the method: (§1)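 MFC: material from 72 h malt broth microdilution wells was serially sub-cultured into fresh broth plates and incubated a further 72 h at 28 °C. Fungicidal concentration is taken from growth after sub-culture. Duplicate, repeated three times.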

[2] = test system: Aspergillus niger; assay: Antifungal activity against Aspergillus niger ATCC 6275 after 72 hrs by serial dilution technique; type: functional; details: ATCC 6275, 72 h
Summary of the method: (§2)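 Modified microdilution in 96-well plates. Fungi were kept on malt agar at 4 °C. Spores were washed off in sterile 0.85% saline with 0.1% Tween 80. Compounds were dissolved at 1 mg/ml in 5% DMSO with 0.1% Tween 80 and added to malt broth with inoculum. Plates were shaken at 160 rpm for 72 h at 28 °C. Duplicate, repeated three times.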

[3] = test system: Pseudomonas aeruginosa; assay: Antibacterial activity against Pseudomonas aeruginosa ATCC 27853 incubated for 24 hrs followed by serial sub-cultivation for 24 hrs by microdilution; type: functional; details: ATCC 27853, 24 h
Summary of the method: (§3)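 MBC: after the 24 h LB broth microdilution (1.0 × 10⁴ CFU per well, 160 rpm), wells were serially sub-cultured into fresh broth plates and incubated a further 24 h. MBC is the lowest concentration with no visible growth, taken as 99.5% killing of the original inoculum. Duplicate, repeated three times.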

[4] = test system: Penicillium ochrochloron; assay: Antifungal activity against Penicillium ochrochloron ATCC 9112 after 72 hrs by serial dilution technique; type: functional; details: ATCC 9112, 72 h; summary of the method: as §2
[5] = test system: Aspergillus niger; assay: Ratio of bifonazole to compound for Aspergillus niger ATCC 6275; type: functional
[6] = test system: Escherichia coli; assay: Antibacterial activity against Escherichia coli ATCC 35210 after 24 hrs by microdilution method; type: functional; details: ATCC 35210, 24 h
Summary of the method: (§4)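 Broth microdilution in 96-well plates. Bacterial suspensions were adjusted in sterile saline to 1.0 × 10⁵ CFU/ml, prepared daily and kept at 4 °C. Compound was added to LB broth with 1.0 × 10⁴ CFU per well and shaken at 160 rpm for 24 h at […] (so in the source). MIC is the lowest concentration with no visible growth under a binocular microscope. OD655 was also read. Duplicate, repeated three times.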

[7] = test system: Staphylococcus aureus; assay: Antibacterial activity against Staphylococcus aureus ATCC 6538 after 24 hrs by microdilution method; type: functional; details: ATCC 6538, 24 h; summary of the method: as §4
[8] = test system: Aspergillus ochraceus; assay: Antifungal activity against Aspergillus ochraceus after 72 hrs by serial dilution technique
[9] = test system: Trichoderma viride; assay: Ratio of bifonazole to compound for Trichoderma viride IAM 5061; type: functional
[10] = test system: Staphylococcus aureus; assay: Antibacterial activity against Staphylococcus aureus ATCC 6538 incubated for 24 hrs followed by serial sub-cultivation for 24 hrs by microdilution method; type: functional; details: ATCC 6538, 24 h; summary of the method: as §3
[11] = test system: Penicillium ochrochloron; assay: Ratio of ketoconazole to compound for Penicillium ochrochloron ATCC 9112; type: functional
[12] = test system: Talaromyces funiculosus; assay: Antifungal activity against Penicillium funiculosum ATCC 36839 after 72 hrs by serial dilution technique; type: functional; details: ATCC 36839, 72 h; summary of the method: as §2
[13] = test system: Candida albicans; assay: Ratio of bifonazole to compound for Candida albicans isolated from human; type: functional
[14] = test system: Penicillium ochrochloron; assay: Ratio of bifonazole to compound for Penicillium ochrochloron ATCC 9112; type: functional
[15] = test system: Aspergillus fumigatus; assay: Ratio of ketoconazole to compound for Aspergillus fumigatus isolated from human; type: functional
[16] = test system: Aspergillus flavus; assay: Antifungal activity against Aspergillus flavus ATCC 9643 after 72 hrs by serial dilution technique; type: functional; details: ATCC 9643, 72 h; summary of the method: as §2
[17] = test system: Micrococcus flavus; assay: Antibacterial activity against Micrococcus flavus ATCC 10240 incubated for 24 hrs followed by serial sub-cultivation for 24 hrs by microdilution; type: functional; details: ATCC 10240, 24 h; summary of the method: as §3
[18] = test system: Aspergillus flavus; assay: Antifungal activity against Aspergillus flavus ATCC 9643 incubated for 72 hrs followed by serial sub-cultivation for 72 hrs by serial dilution technique; type: functional; details: ATCC 9643, 72 h; summary of the method: as §1
[19] = test system: Enterococcus faecalis; assay: Antibacterial activity against Enterococcus faecalis isolated from human incubated for 24 hrs followed by serial sub-cultivation for 24 hrs by microdilution; type: functional; summary of the method: as §3
[20] = test system: Listeria monocytogenes; assay: Antibacterial activity against Listeria monocytogenes NCTC 7973 incubated for 24 hrs followed by serial sub-cultivation for 24 hrs by microdilution; type: functional; details: NCTC 7973, 24 h; summary of the method: as §3
[21] = test system: Listeria monocytogenes; assay: Antibacterial activity against Listeria monocytogenes NCTC 7973 after 24 hrs by microdilution method; type: functional; details: NCTC 7973, 24 h; summary of the method: as §4
[22] = test system: Trichoderma viride; assay: Antifungal activity against Trichoderma viride IAM 5061 incubated for 72 hrs followed by serial sub-cultivation for 72 hrs by serial dilution technique; type: functional; details: IAM 5061, 72 h; summary of the method: as §1
[23] = test system: Aspergillus ochraceus; assay: Ratio of bifonazole to compound for Aspergillus ochraceus ATCC 12066; type: functional
[24] = test system: Bacillus cereus; assay: Antibacterial activity against clinical isolate of Bacillus cereus incubated for 24 hrs followed by serial sub-cultivation for 24 hrs by microdilution; type: functional; summary of the method: as §3
[25] = test system: Aspergillus niger; assay: Antifungal activity against Aspergillus niger ATCC 6275 incubated for 72 hrs followed by serial sub-cultivation for 72 hrs by serial dilution technique; type: functional; details: ATCC 6275, 72 h; summary of the method: as §1
[26] = test system: Pseudomonas aeruginosa; assay: Antibacterial activity against Pseudomonas aeruginosa ATCC 27853 after 24 hrs by microdilution method; type: functional; details: ATCC 27853, 24 h; summary of the method: as §4
[27] = test system: Salmonella typhimurium; assay: Antibacterial activity against Salmonella Typhimurium ATCC 13311 incubated for 24 hrs followed by serial sub-cultivation for 24 hrs by microdilution; type: functional, Salmonella enterica subsp. enterica serovar Typhimurium; details: Salmonella enterica, ATCC 13311, 24 h; summary of the method: as §3
[28] = test system: Salmonella typhimurium; assay: Antibacterial activity against Salmonella Typhimurium ATCC 13311 after 24 hrs by microdilution method; type: functional, Salmonella enterica subsp. enterica serovar Typhimurium; details: Salmonella enterica, ATCC 13311, 24 h; summary of the method: as §4
[29] = test system: Penicillium ochrochloron; assay: Antifungal activity against Penicillium ochrochloron ATCC 9112 incubated for 72 hrs followed by serial sub-cultivation for 72 hrs by serial dilution technique; type: functional; details: ATCC 9112, 72 h; summary of the method: as §1
[30] = test system: Trichoderma viride; assay: Antifungal activity against Trichoderma viride IAM 5061 after 72 hrs by serial dilution technique; type: functional; details: IAM 5061, 72 h; summary of the method: as §2
[31] = test system: Candida albicans; assay: Antifungal activity against Candida albicans isolated from human after 72 hrs by serial dilution technique; type: functional; summary of the method: as §2
[32] = test system: Aspergillus ochraceus; assay: Antifungal activity against Aspergillus ochraceus ATCC 12066 after 72 hrs by serial dilution technique; type: functional; details: ATCC 12066, 72 h; summary of the method: as §2
[33] = test system: Pseudomonas aeruginosa; assay: Ratio of ampicillin MIC to compound MIC for Pseudomonas aeruginosa ATCC 27853; type: functional
[34] = test system: Talaromyces funiculosus; assay: Ratio of bifonazole to compound for Penicillium funiculosum ATCC 36839; type: functional
[35] = test system: Candida albicans; assay: Ratio of ketoconazole to compound for Candida albicans isolated from human; type: functional
[36] = test system: Aspergillus fumigatus; assay: Antifungal activity against Aspergillus fumigatus isolated from human incubated for 72 hrs followed by serial sub-cultivation for 72 hrs by serial dilution technique; type: functional; summary of the method: as §1
[37] = test system: Escherichia coli; assay: Antibacterial activity against Escherichia coli ATCC 35210 incubated for 24 hrs followed by serial sub-cultivation for 24 hrs by microdilution; type: functional; details: ATCC 35210, 24 h; summary of the method: as §3
[38] = test system: Talaromyces funiculosus; assay: Antifungal activity against Penicillium funiculosum ATCC 36839 incubated for 72 hrs followed by serial sub-cultivation for 72 hrs by serial dilution technique; type: functional; details: ATCC 36839, 72 h; summary of the method: as §1
[39] = test system: Enterococcus faecalis; assay: Antibacterial activity against Enterococcus faecalis isolated from human after 24 hrs by microdilution method; type: functional; summary of the method: as §4
[40] = test system: Aspergillus ochraceus; assay: Ratio of ketoconazole to compound for Aspergillus ochraceus ATCC 12066; type: functional
[41] = test system: Bacillus cereus; assay: Antibacterial activity against clinical isolate of Bacillus cereus after 24 hrs by microdilution method; type: functional; summary of the method: as §4
[42] = test system: Aspergillus ochraceus; assay: Antifungal activity against Aspergillus ochraceus ATCC 12066 incubated for 72 hrs followed by serial sub-cultivation for 72 hrs by serial dilution technique; type: functional; details: ATCC 12066, 72 h; summary of the method: as §1
[43] = test system: Micrococcus flavus; assay: Antibacterial activity against Micrococcus flavus ATCC 10240 after 24 hrs by microdilution method; type: functional; details: ATCC 10240, 24 h; summary of the method: as §4

MIC [2]: 49 µM (≈ 15 µg/mL)
MIC [4]: 32.7 µM (≈ 10 µg/mL)
MIC [6]: 48.9 µM (≈ 15 µg/mL)
MIC [7]: 81.7 µM (≈ 25.1 µg/mL)
MIC [8]: 49 µM (≈ 15 µg/mL)
MIC [12]: 32.7 µM (≈ 10 µg/mL)
MIC [16]: 49 µM (≈ 15 µg/mL)
MIC [21]: 98.1 µM (≈ 30.1 µg/mL)
MIC [26]: 48.9 µM (≈ 15 µg/mL)
MIC [28]: 48.9 µM (≈ 15 µg/mL)
MIC [30]: 32.7 µM (≈ 10 µg/mL)
MIC [31]: 32.7 µM (≈ 10 µg/mL)
MIC [32]: 32.7 µM (≈ 10 µg/mL)
MIC [39]: 48.9 µM (≈ 15 µg/mL)
MIC [41]: 32.7 µM (≈ 10 µg/mL)
MIC [43]: 65.3 µM (≈ 20 µg/mL)
SMILES: CCNc1nc(C)c(C(=O)/C=C/c2ccccc2Cl)s1
MFC [1]: 65.3 µM (≈ 20 µg/mL)
MBC [3]: 61.1 µM (≈ 18.7 µg/mL)
Ratio [5]: 10
Ratio [9]: 10
MBC [10]: 98.1 µM (≈ 30.1 µg/mL)
Ratio [11]: 10
Ratio [13]: 10
Ratio [14]: 10
Ratio [15]: 10
MBC [17]: 98.1 µM (≈ 30.1 µg/mL)
MFC [18]: 65.3 µM (≈ 20 µg/mL)
MBC [19]: 61.1 µM (≈ 18.7 µg/mL)
MBC [20]: 114 µM (≈ 35.1 µg/mL)
MFC [22]: 65.3 µM (≈ 20 µg/mL)
Ratio [23]: 10
MBC [24]: 65.3 µM (≈ 20 µg/mL)
MFC [25]: 65.3 µM (≈ 20 µg/mL)
MBC [27]: 61.1 µM (≈ 18.7 µg/mL)
MFC [29]: 65.3 µM (≈ 20 µg/mL)
Ratio [33]: 10
Ratio [34]: 10
Ratio [35]: 10
MFC [36]: 65.3 µM (≈ 20 µg/mL)
MBC [37]: 61.1 µM (≈ 18.7 µg/mL)
MFC [38]: 65.3 µM (≈ 20 µg/mL)
Ratio [40]: 10
MFC [42]: 49 µM (≈ 15 µg/mL)
